Values belong to the molecule of their own block, whether it stands above or below them. Non-standard residues stand in square brackets, D forms with d. Residues, ends and D or L forms follow the SMILES beside them. Nle = CCCC[C@H](N)C(=O)O
Key:
advanced solid tumors = conditions: cited from earlier work
UBE1 [1] = molecular target: T1, UBE1 (Homo sapiens, UniProt P22314); experiment: HXMS, deuterium exchange into peptide with and without UBE1; type: binding; conditions: incubation with UBE1, 10 sec labeling
T1 sequence (P22314 1-1058): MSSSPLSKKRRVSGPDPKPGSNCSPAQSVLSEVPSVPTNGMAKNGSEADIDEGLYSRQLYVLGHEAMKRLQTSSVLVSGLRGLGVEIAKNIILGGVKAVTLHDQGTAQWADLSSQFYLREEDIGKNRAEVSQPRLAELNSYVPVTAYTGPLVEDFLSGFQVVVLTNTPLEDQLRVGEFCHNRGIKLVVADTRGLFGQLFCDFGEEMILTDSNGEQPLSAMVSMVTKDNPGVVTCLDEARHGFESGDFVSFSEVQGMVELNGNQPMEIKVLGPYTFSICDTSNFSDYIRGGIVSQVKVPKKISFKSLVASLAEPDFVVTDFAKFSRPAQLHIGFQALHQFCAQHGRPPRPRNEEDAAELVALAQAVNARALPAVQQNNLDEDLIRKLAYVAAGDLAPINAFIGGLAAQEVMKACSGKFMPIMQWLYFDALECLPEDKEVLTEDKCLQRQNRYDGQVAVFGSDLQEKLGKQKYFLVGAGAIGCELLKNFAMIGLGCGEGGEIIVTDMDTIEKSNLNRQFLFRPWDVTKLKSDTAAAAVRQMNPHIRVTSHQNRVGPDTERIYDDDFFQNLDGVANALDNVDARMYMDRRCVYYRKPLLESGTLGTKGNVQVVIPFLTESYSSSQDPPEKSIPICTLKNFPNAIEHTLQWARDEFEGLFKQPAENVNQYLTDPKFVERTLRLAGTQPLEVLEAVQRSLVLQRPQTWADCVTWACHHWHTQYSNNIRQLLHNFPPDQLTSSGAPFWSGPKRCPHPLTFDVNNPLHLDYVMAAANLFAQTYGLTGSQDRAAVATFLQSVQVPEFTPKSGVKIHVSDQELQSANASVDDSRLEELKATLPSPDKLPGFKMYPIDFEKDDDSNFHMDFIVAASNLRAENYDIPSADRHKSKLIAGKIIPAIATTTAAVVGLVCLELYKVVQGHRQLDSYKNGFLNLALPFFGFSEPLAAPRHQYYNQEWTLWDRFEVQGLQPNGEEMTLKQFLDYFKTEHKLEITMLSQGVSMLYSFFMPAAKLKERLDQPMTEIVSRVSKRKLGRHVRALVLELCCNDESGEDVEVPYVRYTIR
Method in brief: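 Labelling was by 18-fold dilution into D2O buffer (pD 8) for 10 sec, quenched with guanidinium chloride/formic acid (pH 2), then LC-MS. Uptake was not back-exchange corrected. Difference = with UBE1 minus peptide alone; ≥2 biological replicates.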

UBE1 [2] = molecular target: T1, UBE1; experiment: Streptavidin capture; type: binding; conditions: UBE1 10 pmol, biotinylated peptide 5 nmol
Method in brief: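 Recombinant human UBE1 (10 pmol) was incubated with C-terminally biotinylated peptide (5 nmol) or 0.5% DMSO for 1.5 h at 4°C in 50 mM NaCl, 20 mM HEPES pH 7.4, 5 mM DTT. Streptavidin agarose was added for another 1.5 h at 4°C. Beads were washed three times in NP-40 buffer and heat-eluted (70°C, 10 min). Read-out was SDS-PAGE with silver stain.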

Molecule: NS(=O)(=O)OC[C@H]1C[C@@H](Nc2ccnc3cc(-c4cccc(SC(F)(F)F)c4)nn23)[C@H](O)[C@@H]1O [TAK-243]
- stable disease, patients (advanced solid tumors; 11 patients of twenty evaluable): 55%
- partial response, evaluable patients (advanced solid tumors; one of twenty evaluable patients): 5%

- effect of UBE1 on deuterium exchange of the peptide, in words (UBE1 [1]): no meaningful effect
Molecule: CCCC[C@H](NC(C)=O)C(=O)N[C@@H](CO)C(=O)N[C@H](C(=O)N1CCC[C@H]1C(=O)N[C@@H](C)C(=O)N[C@@H](CCCNC(=N)N)C(=O)N[C@@H](CCCNC(=N)N)C(=O)N[C@@H](CCCNC(=N)N)C(=O)N[C@@H](CC(C)C)C(=O)N[C@@H](CCCC)C(=O)N[C@@H](CCCNC(=N)N)C(=O)N[C@@H](CC(=O)O)C(=O)N[C@@H](Cc1ccccc1)C(=O)N[C@@H](CCCCN)C(=O)N[C@@H](CCCNC(=N)N)C(=O)N[C@@H](CC(C)C)C(=O)N[C@@H](CCC(N)=O)C(N)=O)[C@@H](C)O [UBE2A] (Ac-[Nle]STPARRRL[Nle]RDFKRLQ-NH2)

- binding to recombinant UBE1 by streptavidin pull-down and silver stain, in words (UBE1 [2]): directly and robustly binds
Molecule: BSTP8RRRLBRXFKRLQLys(biotin) (sidechain bridge or staple) [C-terminally biotinylated SAH-UBE2A]

From publication PMC7904387 (Nature chemical biology, 2020)
